In ChEMBL document CHEMBL3525968, “Use of transporter knockdown Caco-2 cells to investigate the in vitro efflux of statin drugs” (Drug Metab Dispos, 2011):

Experiments:
[1] = Apparent permeability from basolateral to apical side of vector transfected human Caco2 cells at 10 uM up to 120 mins by reverse-phase liquid chromatography with triple-quadrupole tandem mass spectrometry analysis; assay type: ADME, cell-based; details: Caco-2
Procedure, shortened: (§1)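 Knockdown verified by real-time PCR. Cells grown 3 weeks on collagen-coated polycarbonate Transwells. Bidirectional transport of 10 µM compound in HBSSg pH 7.4, with atenolol and propranolol co-dosed. Receiver sampled at 30–120 min, analysed by LC-MS/MS. Mean ± S.D., n = 3.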

[2] = system: P-gp; test: Apparent permeability from basolateral to apical side of P-gp knockdown human Caco2 cells at 10 uM up to 120 mins by reverse-phase liquid chromatography with triple-quadrupole tandem mass spectrometry analysis; assay type: ADME, cell-based, Caco-2; procedure, shortened: as §1
[3] = system: BCRP; test: Apparent permeability from basolateral to apical side of BCRP knockdown human Caco2 cells at 10 uM up to 120 mins by reverse-phase liquid chromatography with triple-quadrupole tandem mass spectrometry analysis; assay type: ADME, cell-based, Caco-2; procedure, shortened: as §1
[4] = Apparent permeability from basolateral to apical side of human Caco2 cells up to 120 mins by Michaelis-Menten equation analysis; assay type: ADME, cell-based, Caco-2
[5] = Apparent permeability of the compound in vector transfected human Caco2 cells at 10 uM up to 120 mins by reverse-phase liquid chromatography with triple-quadrupole tandem mass spectrometry analysis; assay type: ADME, cell-based; details: caco-2, 2 h
[6] = system: MRP2; test: Apparent permeability from basolateral to apical side of MRP2 knockdown human Caco2 cells at 10 uM up to 120 mins by reverse-phase liquid chromatography with triple-quadrupole tandem mass spectrometry analysis; assay type: ADME, cell-based, Caco-2; procedure, shortened: as §1
[7] = Apparent permeability of the compound in P-gp knockdown human Caco2 cells at 10 uM up to 120 mins by reverse-phase liquid chromatography with triple-quadrupole tandem mass spectrometry analysis; assay type: ADME, cell-based; details: caco-2, 2 h
[8] = Apparent permeability of the compound in MRP2 knockdown human Caco2 cells at 10 uM up to 120 mins by reverse-phase liquid chromatography with triple-quadrupole tandem mass spectrometry analysis; assay type: ADME, cell-based; details: caco-2, 2 h
[9] = Apparent permeability of the compound in BCRP knockdown human Caco2 cells at 10 uM up to 120 mins by reverse-phase liquid chromatography with triple-quadrupole tandem mass spectrometry analysis; assay type: ADME, cell-based; details: caco-2, 2 h
[10] = Efflux ratio of permeability from […] side in BCRP knockdown human Caco2 cells at 10 uM up to 120 mins by reverse-phase liquid chromatography with triple-quadrupole tandem mass spectrometry analysis relative to vector transfected cells; assay type: ADME, cell-based; details: caco-2, 2 h
Procedure, shortened: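 Efflux ratio (B-A over A-B Papp) measured in shRNA knockdown Caco-2 monolayers and in non-targeting vector-control monolayers, both under puromycin selection. 10 µM compound in HBSSg pH 7.4. Receiver sampled 30–120 min, LC-MS/MS. Each knockdown ratio is expressed as a percentage of the vector-control ratio.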

[11] = system: MRP2; test: Efflux ratio of permeability from […] side in MRP2 knockdown human Caco2 cells at 10 uM up to 120 mins by reverse-phase liquid chromatography with triple-quadrupole tandem mass spectrometry analysis; assay type: ADME, cell-based, Caco-2
Procedure, shortened: (§2)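 Caco-2 cells stably carrying lentiviral shRNA against MRP2 or non-targeting shRNA (vector control), kept under 10 µg/mL puromycin, knockdown confirmed by real-time PCR. Cells seeded at 60,000 cells/cm2 on collagen-coated polycarbonate Transwell membranes and grown 3 weeks. HBSS with 10 mM HEPES, 15 mM glucose, pH 7.4. Substrate at 10 µM, dosed apical or basolateral. Receiver sampled at 30, 60, 90, 120 min. Quantified by LC-MS/MS. Papp = VR/(A×C0)×dC/dt.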

[12] = Efflux ratio of permeability from […] side in BCRP knockdown human Caco2 cells at 10 uM up to 120 mins by reverse-phase liquid chromatography with triple-quadrupole tandem mass spectrometry analysis; assay type: ADME, cell-based; details: caco-2, 2 h
Procedure, shortened: as §1, with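 “Caco-2 (CRL-2102) stably transduced with lentiviral shRNA against P-gp, BCRP or MRP2, or non-targeting shRNA vector control, kept under 10 µg/mL puromycin. Knockdown” for “Knockdown”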

[13] = Apparent permeability from apical to basolateral side of vector transfected human Caco2 cells at 10 uM up to 120 mins by reverse-phase liquid chromatography with triple-quadrupole tandem mass spectrometry analysis; assay type: ADME, cell-based; details: Caco-2; procedure, shortened: as §2
[14] = system: P-gp; test: Apparent permeability from apical to basolateral side of P-gp knockdown human Caco2 cells at 10 uM up to 120 mins by reverse-phase liquid chromatography with triple-quadrupole tandem mass spectrometry analysis; assay type: ADME, cell-based, Caco-2
Procedure, shortened: as §1, with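 “Caco-2 (CRL-2102) stably transduced with lentiviral shRNA against P-gp, BCRP or MRP2, or non-targeting shRNA vector control, kept under 10 µg/mL puromycin. Knockdown” for “Knockdown”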

[15] = system: BCRP; test: Apparent permeability from apical to basolateral side of BCRP knockdown human Caco2 cells at 10 uM up to 120 mins by reverse-phase liquid chromatography with triple-quadrupole tandem mass spectrometry analysis; assay type: ADME, cell-based, Caco-2
Procedure, shortened: as §1, with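 “Caco-2 (CRL-2102) stably transduced with lentiviral shRNA against P-gp, BCRP or MRP2, or non-targeting shRNA vector control, kept under 10 µg/mL puromycin. Knockdown” for “Knockdown”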

[16] = Efflux ratio of permeability from […] side in P-gp knockdown human Caco2 cells at 10 uM up to 120 mins by reverse-phase liquid chromatography with triple-quadrupole tandem mass spectrometry analysis; assay type: ADME, cell-based; details: caco-2, 2 h
Procedure, shortened: as §1, with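 “Caco-2 (CRL-2102) stably transduced with lentiviral shRNA against P-gp, BCRP or MRP2, or non-targeting shRNA vector control, kept under 10 µg/mL puromycin. Knockdown” for “Knockdown”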

[17] = Efflux ratio of permeability from […] side in MRP2 knockdown human Caco2 cells at 10 uM up to 120 mins by reverse-phase liquid chromatography with triple-quadrupole tandem mass spectrometry analysis relative to vector transfected cells; assay type: ADME, cell-based; details: caco-2, 2 h; procedure, shortened: as §2
[18] = system: MRP2; test: Apparent permeability from apical to basolateral side of MRP2 knockdown human Caco2 cells at 10 uM up to 120 mins by reverse-phase liquid chromatography with triple-quadrupole tandem mass spectrometry analysis; assay type: ADME, cell-based, Caco-2; procedure, shortened: as §2

Structure (SMILES) | Km at 2 h ([4]; Caco-2) [µM] | Vmax ([4]; caco-2, 2 h) [pmol/min/cm2] | Papp [5] | Papp [7] | Papp [8] | Papp [9] | Papp B→A at 2 h, 10 µM [1] [×10⁻⁶ cm/s] | Papp B→A at 2 h, 10 µM [2] [×10⁻⁶ cm/s] | Papp B→A at 2 h, 10 µM [3] [×10⁻⁶ cm/s] | Papp B→A at 2 h, 10 µM [6] [×10⁻⁶ cm/s] | Ratio [10] [%] | efflux ratio at 2 h, 10 µM [11] | Ratio [12] | Papp A→B at 2 h, 10 µM [13] [×10⁻⁶ cm/s] | Papp A→B at 2 h, 10 µM [14] [×10⁻⁶ cm/s] | Papp A→B at 2 h, 10 µM [15] [×10⁻⁶ cm/s] | Ratio [16] | Ratio [17] [%] | Papp A→B at 2 h, 10 µM [18] [×10⁻⁶ cm/s]
C[C@H]1O[C@@H](O[C@H]2[C@@H](O)C[C@H](O[C@H]3[C@@H](O)C[C@H](O[C@H]4CC[C@@]5(C)[C@H](CC[C@@H]6[C@@H]5C[C@@H](O)[C@]5(C)[C@@H](C7=CC(=O)OC7)CC[C@]65O)C4)O[C@@H]3C)O[C@@H]2C)C[C@H](O)[C@@H]1O [DIGOXIN] | – | – | – | – | – | – | 20.1 | 11.8 | 9.46 | 19 | 100 | 21.4 | 17.7 | 1.14 | 1.59 | 0.54 | 7.4 | 121 | –
O=C1OC(c2ccc(O)c(S(=O)(=O)[O-])c2)(c2ccc(O)c(S(=O)(=O)[O-])c2)c2c(Br)c(Br)c(Br)c(Br)c21.[Na+].[Na+] [SULFOBROMOPHTHALEIN SODIUM] | – | – | – | – | – | – | 1.45 | – | – | 0.9 | – | 2.6 | – | 0.03 | – | – | – | 5 | 0.34
C[C@]12CC[C@@H]3c4ccc(OS(=O)(=O)O)cc4CC[C@H]3[C@@H]1CCC2=O [ESTRONE SULFURIC ACID] | – | – | – | – | – | – | 27.2 | 22.9 | 10.5 | 33.5 | 21 | 62.2 | 10.2 | 0.57 | 0.52 | 1.03 | 43.6 | 128 | 0.54
CC(C)n1c(/C=C/C(O)CC(O)CC(=O)[O-])c(-c2ccc(F)cc2)c2ccccc21.[Na+] (racemic) [FLUVASTATIN SODIUM] | – | – | permeable | impermeable | impermeable | impermeable | 96.1 | 25.3 | 57.3 | 48.2 | – | – | – | – | – | – | – | – | –

Now from value to compound, other results behind:

Km at 2 h ([4]; Caco-2) [µM] | Vmax ([4]; caco-2, 2 h) [pmol/min/cm2] | Papp [5] | Papp [7] | Papp [8] | Papp [9] | Structure (SMILES) | Papp B→A at 2 h, 10 µM [1] [×10⁻⁶ cm/s] | Papp B→A at 2 h, 10 µM [2] [×10⁻⁶ cm/s] | Papp B→A at 2 h, 10 µM [3] [×10⁻⁶ cm/s] | Papp B→A at 2 h, 10 µM [6] [×10⁻⁶ cm/s] | Ratio [10] [%] | efflux ratio at 2 h, 10 µM [11] | Ratio [12] | Papp A→B at 2 h, 10 µM [13] [×10⁻⁶ cm/s] | Papp A→B at 2 h, 10 µM [14] [×10⁻⁶ cm/s] | Papp A→B at 2 h, 10 µM [15] [×10⁻⁶ cm/s] | Ratio [16] | Ratio [17] [%] | Papp A→B at 2 h, 10 µM [18] [×10⁻⁶ cm/s]
98 | 137 | permeable | impermeable | impermeable | impermeable | CC(C)c1nc(N(C)S(C)(=O)=O)nc(-c2ccc(F)cc2)c1/C=C/[C@@H](O)C[C@@H](O)CC(=O)[O-].CC(C)c1nc(N(C)S(C)(=O)=O)nc(-c2ccc(F)cc2)c1/C=C/[C@@H](O)C[C@@H](O)CC(=O)[O-].[Ca+2] [ROSUVASTATIN CALCIUM] | 14.1 | 4.6 | 5.8 | 6.6 | – | – | – | – | – | – | – | – | –
– | – | impermeable | impermeable | impermeable | impermeable | CC[C@H](C)C(=O)O[C@H]1C[C@@H](C)C=C2C=C[C@H](C)[C@H](CC[C@@H]3C[C@@H](O)CC(=O)O3)[C@H]21 [LOVASTATIN] | – | – | – | – | – | – | – | – | – | – | – | – | –
